Measured values from ChEMBL document CHEMBL3826901, “Design, synthesis, and mode of action studies of a mitomycin tetramer inducing double activations with a single probe” (Bioorg Med Chem, 2016).

Key:
Escherichia coli [1] = assay: Induction of interstrand cross-linking in EcoR1-linearized Escherichia coli pBR322 plasmid DNA at 0.10 mM after 2 hrs using 5 equiv of Et3P by ethidium bromide staining based alkaline agarose gel electrophoresis
Summary of the method: (§1)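 EcoRI-linearized pBR322 DNA in aqueous Tris-HCl pH 7.4 was N2-deaerated for 15 min. Mitomycin (from 5 mM DMSO stock) and Et3P (5 equiv) were added, then incubated 2 h at room temperature. Purified DNA was run on a denaturing alkaline agarose gel (40 mM NaOH, 1 mM EDTA) with a HindIII-digested λ marker. The gel was neutralized and ethidium bromide-stained, and the cross-linked band quantified.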

[2] = Prodrug activation in Tris HCl methanolic solution at 0.03 mM at pH 7.4 using 5 equiv of Et3P by UV-visible spectrophotometry; details: buffer, pH 7.4, 30 µM
Summary of the method: (§2)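 Mitomycin (from 1.0 mM methanolic stock) was in 0.1 M Tris-HCl methanolic buffer, 'pH' 7.4, at 25 °C. Nucleophile was added from methanolic stock (final 0.06–1.5 mM). UV-vis scans (200–500 nm) ran beyond two half-lives. Pseudo-first-order kobs and t1/2 were derived from 370 nm absorbance. Final 'pH' was within ±0.1 units. Runs were in duplicate and averaged.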

Escherichia coli [3] = assay: Induction of interstrand cross-linking in EcoR1-linearized Escherichia coli pBR322 plasmid DNA at 0.20 mM after 2 hrs using 5 equiv of Et3P by ethidium bromide staining based alkaline agarose gel electrophoresis; summary of the method: as §1
[4] = Prodrug activation in Tris HCl methanolic solution at pH 7.4 using 5 equiv of Et3P by UV-visible spectrophotometry; details: buffer
[5] = Prodrug activation in Tris HCl methanolic solution at 0.015 mM at pH 7.4 using 10 equiv of L-DTT by UV-visible spectrophotometry; details: buffer, pH 7.4, 15 µM; summary of the method: as §2
[6] = Prodrug activation in Tris HCl methanolic solution at 0.015 mM at pH 7.4 using 20 equiv of GSH by UV-visible spectrophotometry; details: buffer, pH 7.4, 15 µM; summary of the method: as §2
[7] = Prodrug activation in Tris HCl methanolic solution at 0.015 mM at pH 7.4 using 20 equiv of L-DTT by UV-visible spectrophotometry; details: buffer, pH 7.4, 15 µM; summary of the method: as §2
[8] = Prodrug activation in Tris HCl methanolic solution at 0.015 mM at pH 7.4 using 5 equiv of Et3P by UV-visible spectrophotometry; details: buffer, pH 7.4, 15 µM; summary of the method: as §2
[9] = Prodrug activation in Tris HCl methanolic solution at 0.015 mM at pH 7.4 using 10 equiv of Et3P by UV-visible spectrophotometry; details: buffer, pH 7.4, 15 µM; summary of the method: as §2
[10] = Prodrug activation in Tris HCl methanolic solution at 0.015 mM at pH 7.4 using 20 equiv of Et3P by UV-visible spectrophotometry; details: buffer, pH 7.4, 15 µM; summary of the method: as §2
[11] = Prodrug activation in Tris HCl methanolic solution at 0.015 mM at pH 7.4 using 50 equiv of Et3P by UV-visible spectrophotometry; details: buffer, pH 7.4, 15 µM; summary of the method: as §2
[12] = Prodrug activation in Tris HCl methanolic solution assessed as half-life at 0.015 mM at pH 7.4 using 10 equiv of L-DTT by UV-visible spectrophotometry; details: buffer, pH 7.4, 15 µM; summary of the method: as §2
[13] = Prodrug activation in Tris HCl methanolic solution assessed as half-life at 0.015 mM at pH 7.4 using 20 equiv of L-DTT by UV-visible spectrophotometry; details: buffer, pH 7.4, 15 µM; summary of the method: as §2
[14] = Prodrug activation in Tris HCl methanolic solution assessed as half-life at 0.015 mM at pH 7.4 using 20 equiv of GSH by UV-visible spectrophotometry; details: pH 7.4, 15 µM; summary of the method: as §2
[15] = Prodrug activation in Tris HCl methanolic solution assessed as half-life at 0.015 mM at pH 7.4 using 5 equiv of Et3P by UV-visible spectrophotometry; details: buffer, pH 7.4, 15 µM; summary of the method: as §2
[16] = Prodrug activation in Tris HCl methanolic solution assessed as half-life at 0.015 mM at pH 7.4 using 10 equiv of Et3P by UV-visible spectrophotometry; details: buffer, pH 7.4, 15 µM; summary of the method: as §2
[17] = Prodrug activation in Tris HCl methanolic solution assessed as half-life at 0.015 mM at pH 7.4 using 20 equiv of Et3P by UV-visible spectrophotometry; details: buffer, pH 7.4, 15 µM; summary of the method: as §2
[18] = Prodrug activation in Tris HCl methanolic solution assessed as half-life at 0.015 mM at pH 7.4 using 50 equiv of Et3P by UV-visible spectrophotometry; details: buffer, pH 7.4, 15 µM; summary of the method: as §2
Escherichia coli [19] = assay: Induction of interstrand cross-linking in EcoR1-linearized Escherichia coli pBR322 plasmid DNA at 0.025 mM after 2 hrs using 5 equiv of Et3P by ethidium bromide staining based alkaline agarose gel electrophoresis; summary of the method: as §1
Escherichia coli [20] = assay: Induction of interstrand cross-linking in EcoR1-linearized Escherichia coli pBR322 plasmid DNA at 0.050 mM after 2 hrs using 5 equiv of Et3P by ethidium bromide staining based alkaline agarose gel electrophoresis; summary of the method: as §1
[21] = Prodrug activation in Tris HCl methanolic solution at 0.030 mM at pH 7.4 using 10 equiv of Et3P by UV-visible spectrophotometry; details: buffer, pH 7.4, 30 µM; summary of the method: as §2

For CO[C@@]12[C@H](COC(N)=O)C3=C(C(=O)C(C)=C(NCC(O)CNC4=C(C)C(=O)C5=C(C4=O)[C@@H](COC(N)=O)[C@@]4(OC)[C@H]6N[C@H]6CN54)C3=O)N1C[C@@H]1N[C@@H]12 (some centres undefined), the Activity (Escherichia coli [1]) was 5% and the Drug metabolism [2] was “metabolite_notdetected”.

For CO[C@@]12[C@H](COC(N)=O)C3=C(C(=O)C(C)=C(N)C3=O)N1C[C@@H]1N[C@@H]12 [MITOMYCIN], the Activity (Escherichia coli [3]) was 2% and the Drug metabolism [4] was “metabolite_notdetected”.

With CO[C@@]12[C@H](COC(N)=O)C3=C(C(=O)C(C)=C(NCC(CNC4=C(C)C(=O)C5=C(C4=O)[C@@H](COC(N)=O)[C@@]4(OC)[C@H]6N[C@H]6CN54)SSC(CNC4=C(C)C(=O)C5=C(C4=O)[C@@H](COC(N)=O)[C@@]4(OC)[C@H]6N[C@H]6CN54)CNC4=C(C)C(=O)C5=C(C4=O)[C@@H](COC(N)=O)[C@@]4(OC)[C@H]6N[C@H]6CN54)C3=O)N1C[C@@H]1N[C@@H]12 (some centres undefined) the K [5] was 0.69 day⁻¹, the K [6] was 1 day⁻¹ and the K [7] was 1.3 day⁻¹. It also gave a K [8] of 0.72 day⁻¹, a K [9] of 1.3 day⁻¹ and a K [10] of 2.9 day⁻¹. The K [11] was 6.9 day⁻¹, the t1/2 [12] was 24 h and the t1/2 [13] was 12.7 h. For the same molecule, the t1/2 [14] was 16.6 h, the t1/2 [15] was 23 h and the t1/2 [16] was 12.7 h. The t1/2 [17] was 5.76 h, the t1/2 [18] was 2.4 h and the Activity (Escherichia coli [19]) was 17%. For the same molecule, the Activity (Escherichia coli [20]) was 41%, the Activity (Escherichia coli [1]) was 51% and the Activity (Escherichia coli [3]) was 68%.

Work on CO[C@@]12[C@H](COC(N)=O)C3=C(C(=O)C(C)=C(NCC4CCC(CNC5=C(C)C(=O)C6=C(C5=O)[C@@H](COC(N)=O)[C@@]5(OC)[C@H]7N[C@H]7CN65)SS4)C3=O)N1C[C@@H]1N[C@@H]12 (some centres undefined) yielded an Activity (Escherichia coli [1]) of 40.5% and a K [21] of 1.35 day⁻¹.
